From PubChem
Most compounds without a hit are left out; they make up all but 2.3% or so of the library.
NR2E3 ag-1: agonists of human nuclear receptor NR2E3; GST-NR2E3/biotin-RetCOR TR-FRET, 1536-well; 320,000 compounds, 0.12% hits; inhibition of corepressor binding, % at 4.78 µM; Q9Y5X4;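 active = percent inhibition above the cutoff of mean plus 3 SD of all tested compounds, set per screening campaign, cut at about 20% in these data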
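Test system – NR2E3–RetCOR corepressor complex · Quantity – NR2E3 fusion 1.35 nM · Buffer or medium – Tris pH 7.5 · Incubation – Compound–protein incubation for 5 h at 4 °C · Technique – TR-FRET, Eu(K)-anti-GST donor, streptavidin-D2 acceptor, ex 340, em 617/671 nm · Evaluation – percent inhibition of 671/617 nm emission ratio versus biotin and DMSO controls · Plate – 1536-well format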
NR2F2 inh: NR2F2 (human) inhibition, primary screen. 370,000 compounds, 0.7% hits. P24468. HEK293T NGFI-A luciferase reporter, luminescence. AID 686940. inhibition, % at 8.6 µM;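 active = inhibition above a per-plate cutoff, mean inhibition of test wells between control levels plus 3 SD, cut at about 38% in these data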;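 also: cells cotransfected with COUP-TFII expression vector driving the NGFI-A reporter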
CHT allo act: human CHT allosteric activation; CHT-expressing cells, membrane potential dye, choline EC20; hits give high values; LV-AA mutant CHT in HEK293 cells; B-score at 10 µM; 310,000 compounds, 0.49% hits;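 active = initial fluorescence not abnormally high and integrated response B-score, plate-corrected, over 3 SD above library mean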
Target sequence (Q9GZV3 whole entry, looked up): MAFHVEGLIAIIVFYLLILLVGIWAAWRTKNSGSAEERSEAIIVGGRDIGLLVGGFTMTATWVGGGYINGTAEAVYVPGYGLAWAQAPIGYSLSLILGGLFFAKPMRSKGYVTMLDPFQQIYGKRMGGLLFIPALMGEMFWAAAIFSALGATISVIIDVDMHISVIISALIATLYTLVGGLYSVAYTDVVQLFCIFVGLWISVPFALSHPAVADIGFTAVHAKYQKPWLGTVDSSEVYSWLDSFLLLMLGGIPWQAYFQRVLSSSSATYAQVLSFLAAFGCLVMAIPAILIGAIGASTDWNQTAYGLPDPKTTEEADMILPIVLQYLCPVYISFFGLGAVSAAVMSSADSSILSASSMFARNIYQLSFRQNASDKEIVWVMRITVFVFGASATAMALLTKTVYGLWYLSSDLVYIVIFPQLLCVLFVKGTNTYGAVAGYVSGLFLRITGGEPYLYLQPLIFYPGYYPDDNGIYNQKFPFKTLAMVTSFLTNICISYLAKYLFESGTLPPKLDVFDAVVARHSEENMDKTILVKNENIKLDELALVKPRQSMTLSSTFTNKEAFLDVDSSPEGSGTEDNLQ
CHT block: inhibits the human high affinity choline transporter | B-score at 10 µM | Q9GZV3 | CHT-expressing cells, membrane potential dye, choline response; hits give low values | 310,000 compounds, 0.86% hits;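 active = B-score over 3 SD under the library average, and starting fluorescence ratio not unusually high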;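 also: choline stimulus applied at its EC90 after an EC20 pre-addition; B-score computed on integrated fluorescence ratio after choline addition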
GalR3 antagonist: blocks the human galanin receptor 3. O60755. HEK293 GalR3-CNG cAMP membrane potential fluorescence; galR3 body fused to GalR1 C-terminus. inhibition, % at 3 µM. 360,000 compounds, 0.44% hits. AID 651719;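 active = inhibition above the screen-wide average plus 3 SD, cut at about 13% in these data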;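 also: forskolin and galanin both at EC90 stimulate the cells; cAMP rise reported by CNG channel membrane potential dye signal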
NR2E3 ag-2: human photoreceptor-specific nuclear receptor agonism. Q9Y5X4. CHO-S Gal4-NCOR/VP16-NR2E3 two-hybrid, luciferase. inhibition of corepressor binding, % at 3.98 µM. 360,000 compounds, 0.35% hits;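 active = inhibition above the mean of all tested compounds plus 3 SD, cut at about 70% in these data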;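 also: higher means lower luciferase signal from less NR2E3 corepressor binding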
NR2E3 ag conf: NR2E3 agonism confirmed in two-hybrid assay. CHO-S mammalian two-hybrid NR2E3-NCOR, luciferase luminescence. 2,300 compounds, 51% hits. inhibition, % at 3.98 µM. shares compounds with NR2E3 ag-2;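 active = average inhibition above a cutoff equal to the mean inhibition of all tested compounds plus one SD, cut at about 70% in these data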
VP16 counter: GAL4-VP16 reporter inhibition in NR2E3 agonist counterscreen | CHO-S GAL4-VP16 luciferase reporter, luminescence | shares compounds with NR2E3 ag-2 | inhibition, % at 3.98 µM | 2,300 compounds, 29% hits | AID 624379;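 active = mean inhibition above a cutoff equal to the average over all tested compounds plus one standard deviation, cut at about 70% in these data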;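 also: luciferase from a UAS reporter driven by GAL4-VP16 transactivation; higher means less reporter light so more repression of VP16 activity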
GalR3 conf: confirmation of human galanin receptor 3 antagonists. 1,600 compounds, 59% hits. shares compounds with GalR3 antagonist. HEK293 GalR3 CNG cAMP biosensor, membrane potential fluorescence; galR3 fused to GalR1 carboxy tail; challenged with forskolin and galanin at EC90. inhibition, % at 3 µM;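 active = inhibition above the primary screen's cutoff, the mean inhibition of all screened compounds plus 3 SD, cut at about 13% in these data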
HEK-CNG parental: acts as nonspecific agonist in parental HEK-CNG cells; shares compounds with GalR3 antagonist; HEK293-CNG parental cells, cAMP membrane potential fluorescence; normalised: DMSO wells 0%, forskolin wells 100%; activation, % at 3 µM; 1,600 compounds, 10% hits; in the data active = activation above about 1.3%
Gal4-VP16 ctr: counter-screen for COUP-TFII antagonists: inhibitors of VP16 | HEK293 Gal4-VP16 luciferase reporter, luminescence | 2,500 compounds, 25% hits | shares compounds with NR2F2 inh | inhibition, % at 8.5 µM | AID 687007; in the data active = inhibition above about 13%
NR2F2 inh conf: COUP-TFII (NR2F2) inhibition, confirmation assay | HEK293 NGFI-A luciferase reporter, luminescence | shares compounds with NR2F2 inh | inhibition, % at 8.5 µM | 2,500 compounds, 45% hits | AID 687008;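 active = mean inhibition over three repeats above a set limit taken from the earlier primary screen, cut at about 38% in these data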
Large screens that a line does not name were inactive (follow-up assays come after a bar, where shown).

Cc1ccc(C2C(C#N)=C(N)Oc3cc(N)ccc32)cc1 (stereo not given)	none
CC(C)(C)c1ccc(-c2nnc3n2N=C(c2ccc(Cl)cc2)CS3)cc1	none (no result: NR2E3 ag-1, CHT allo act, CHT block, GalR3 antagonist, NR2E3 ag-2)
CC(C)(C)NC(=O)[C@H](c1cccnc1)N(C(=O)c1ccco1)c1ccc(C(C)(C)C)cc1	none (no result: NR2E3 ag-1, CHT allo act, CHT block, GalR3 antagonist, NR2E3 ag-2)
NC(=O)CC(NC(=O)c1ccccc1)c1ccc(N2CCN(c3ccccc3)CC2)c([N+](=O)[O-])c1 (stereo not given)	none
Cc1nc2ccccc2n1Cc1ccc(Cl)cc1	NR2F2 inh 61, GalR3 antagonist 87, NR2E3 ag-2 92 | NR2E3 ag conf 94 | VP16 counter 83 | GalR3 conf 109 | HEK-CNG parental inactive | Gal4-VP16 ctr inactive | NR2F2 inh conf 39
CCC(=O)c1ccc(OCC(O)Cn2c(C)nc3ccccc32)cc1 (stereo not given)	NR2F2 inh 59, GalR3 antagonist 56 | NR2E3 ag conf inactive | VP16 counter inactive | GalR3 conf inactive | HEK-CNG parental inactive | Gal4-VP16 ctr inactive | NR2F2 inh conf inactive
O=S1(=O)c2ccc(Br)cc2OC[C@@H](Cc2ccccc2)N1Cc1cn(CC2CCCCC2)nn1	none (no result: NR2E3 ag-1, CHT allo act, CHT block, GalR3 antagonist, NR2E3 ag-2)
Cc1ccc(/C=C2/CNC/C(=C/c3ccc(C)cc3)C2=O)cc1	NR2F2 inh 47 (no result: NR2E3 ag-1, CHT allo act, CHT block) | NR2E3 ag conf inactive | VP16 counter inactive | Gal4-VP16 ctr 54 | NR2F2 inh conf 50
O=c1c2ccccc2oc2cc(C#CC3(O)CCCCC3)ccc12	NR2F2 inh 69 | NR2E3 ag conf inactive | VP16 counter inactive | Gal4-VP16 ctr inactive | NR2F2 inh conf 67
O=C(NCCc1c[nH]c2ccccc12)c1ccc2c(c1)ncn2C1CCCCC1	none (no result: NR2E3 ag-1, CHT allo act, CHT block, GalR3 antagonist, NR2E3 ag-2)
CCCC1CCC2(CCCN2CCOC(=O)Nc2ccc(F)cc2)CC1 (stereo not given)	none (no result: NR2E3 ag-1, CHT allo act, CHT block, GalR3 antagonist, NR2E3 ag-2)
COCCn1c(C)cc(C2=NNC(=Nc3ccccc3F)SC2)c1C	NR2F2 inh 90.0, NR2E3 ag-2 88.0 | NR2E3 ag conf inactive | VP16 counter inactive | Gal4-VP16 ctr 35.7 | NR2F2 inh conf 80.5
O=C(CSc1nnc(COc2ccc(Cl)cc2)n1Cc1ccco1)Nc1ccc2c(c1)OCO2	none (no result: NR2E3 ag-1, CHT allo act, CHT block, GalR3 antagonist, NR2E3 ag-2)
Cc1ccc(NC(=O)c2cnn(-c3ccccc3)c2C)cc1	none
CC(=O)c1cccc(NS(=O)(=O)c2ccc(NC(=O)N3CCCCC3)cc2)c1	NR2F2 inh 56.1, GalR3 antagonist 83.4 | NR2E3 ag conf inactive | VP16 counter inactive | GalR3 conf 97.0 | HEK-CNG parental inactive | Gal4-VP16 ctr 14.3 | NR2F2 inh conf 44.0
Cc1ccc(F)cc1CNC(=O)c1cc(COc2ccc3ncccc3c2)on1	NR2F2 inh 41.1, NR2E3 ag-2 79.2 | NR2E3 ag conf 96.0 | VP16 counter 85.7 | Gal4-VP16 ctr inactive | NR2F2 inh conf 49.5
c1ccc2c(c1)[nH]c1c(N3CCCC3)ncnc12	NR2F2 inh 44 | NR2E3 ag conf inactive | VP16 counter inactive | Gal4-VP16 ctr inactive | NR2F2 inh conf inactive
